Results taken from ChEMBL document CHEMBL1154716, “Synthesis of some new S-triazine based chalcones and their derivatives as potent antimicrobial agents” (2010).
In brackets after ≈: the same amount, converted by molar mass. Activity calls are given as the source filed them. The calls are words filed in the database; no cut-off is given here.

Assays:
[1] = test system: Salmonella typhimurium; assay: Antimicrobial activity against Salmonella Typhimurium at 1 umol/disk after 24 hrs by disk diffusion assay; format: functional, organism-based; conditions: Salmonella enterica subsp. enterica serovar Typhimurium
Summary of the method: (§1)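 Disc diffusion on 4 mm filter discs. Bacteria are grown overnight in LB at 28 C, then adjusted in saline to 1.0 × 10^5 cfu/ml. The suspension is mixed into top agar over peptone agar plates. Plates are incubated 24 h at 28 C, and growth-inhibition zone diameter is measured. Streptomycin and ampicillin controls are applied from a 1 mg/ml stock. Tests are done in duplicate.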

[2] = test system: Bacillus cereus; assay: Antimicrobial activity against Bacillus cereus after 24 hrs by microdilution technique; format: functional
Summary of the method: (§2)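 Broth microdilution in LB medium. Inoculum is 1.0 × 10^4 cfu per well, from a saline-adjusted suspension of 1.0 × 10^5 cfu/ml. Compounds are dissolved in DMSO. Incubated 24 h at 28 C. MIC is the lowest concentration with no visible growth under a binocular microscope. MBC is read by subculture into fresh broth for 72 h, with no growth taken as 99.5% kill. OD is read at 655 nm.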

[3] = test system: Pseudomonas aeruginosa; assay: Antimicrobial activity against Pseudomonas aeruginosa at 10 ug/disk after 24 hrs by disk diffusion assay; format: functional; summary of the method: as §1
[4] = test system: Salmonella typhimurium; assay: Antimicrobial activity against Salmonella Typhimurium at 1 umol/spot after 18 hrs by TLC-bioautographic method; format: functional, Salmonella enterica subsp. enterica serovar Typhimurium
Summary of the method: (§3)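 TLC bioautography. Samples are spotted on silica gel TLC plates, then sprayed with bacteria (1.0 × 10^5 cfu/ml) in tryptic soy broth. Plates are incubated 18 h at 37 C and sprayed with 3% aqueous p-iodonitrotetrazolium violet. After a further 3 h, growth is stopped with 70% EtOH. White zones on a pink background are scored as inhibition-zone diameter with standard errors.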

[5] = test system: Staphylococcus aureus; assay: Antimicrobial activity against Staphylococcus aureus at 1 umol/disk after 24 hrs by disk diffusion assay; format: functional; summary of the method: as §1
[6] = test system: Listeria monocytogenes; assay: Antimicrobial activity against Listeria monocytogenes after 24 hrs by microdilution technique; format: functional; summary of the method: as §2
[7] = test system: Staphylococcus aureus; assay: Antimicrobial activity against Staphylococcus aureus after 24 hrs by microdilution technique; format: functional; summary of the method: as §2
[8] = test system: Micrococcus flavus; assay: Antimicrobial activity against Micrococcus flavus after 24 hrs by microdilution technique; format: functional; summary of the method: as §2
[9] = test system: Salmonella typhimurium; assay: Antimicrobial activity against Salmonella Typhimurium after 24 hrs by microdilution technique; format: functional, Salmonella enterica subsp. enterica serovar Typhimurium; conditions: Salmonella enterica; summary of the method: as §2
[10] = test system: Pseudomonas aeruginosa; assay: Antimicrobial activity against Pseudomonas aeruginosa after 24 hrs by microdilution technique; format: functional; summary of the method: as §2
[11] = test system: Salmonella typhimurium; assay: Antimicrobial activity against Salmonella Typhimurium at 10 ug/disk after 24 hrs by disk diffusion assay; format: functional, organism-based; conditions: Salmonella enterica subsp. enterica serovar Typhimurium; summary of the method: as §1
[12] = test system: Micrococcus flavus; assay: Antimicrobial activity against Micrococcus flavus at 1 umol/disk after 24 hrs by disk diffusion assay; format: functional; summary of the method: as §1
[13] = test system: Pseudomonas aeruginosa; assay: Antimicrobial activity against Pseudomonas aeruginosa at 1 umol/spot after 18 hrs by TLC-bioautographic method; format: functional; summary of the method: as §3
[14] = test system: Listeria monocytogenes; assay: Antimicrobial activity against Listeria monocytogenes at 1 umol/disk after 24 hrs by disk diffusion assay; format: functional; summary of the method: as §1
[15] = test system: Enterobacter cloacae; assay: Antimicrobial activity against Enterobacter cloacae at 1 umol/spot after 18 hrs by TLC-bioautographic method; format: functional; summary of the method: as §3
[16] = test system: Bacillus cereus; assay: Antimicrobial activity against Bacillus cereus at 1 umol/spot after 18 hrs by TLC-bioautographic method; format: functional; summary of the method: as §3
[17] = test system: Staphylococcus aureus; assay: Antimicrobial activity against Staphylococcus aureus at 1 umol/spot after 18 hrs by TLC-bioautographic method; format: functional; summary of the method: as §3
[18] = test system: Enterobacter cloacae; assay: Antimicrobial activity against Enterobacter cloacae at 1 umol/disk after 24 hrs by disk diffusion assay; format: functional; summary of the method: as §1
[19] = test system: Micrococcus flavus; assay: Antimicrobial activity against Micrococcus flavus at 10 ug/disk after 24 hrs by disk diffusion assay; format: functional; conditions: for zone of inhibition at 10 µg/disc: read-out: IZ; summary of the method: as §1
[20] = test system: Listeria monocytogenes; assay: Antimicrobial activity against Listeria monocytogenes at 10 ug/disk after 24 hrs by disk diffusion assay; format: functional; summary of the method: as §1
[21] = test system: Escherichia coli; assay: Antimicrobial activity against Escherichia coli at 1 umol/disk after 24 hrs by disk diffusion assay; format: functional; summary of the method: as §1
[22] = test system: Listeria monocytogenes; assay: Antimicrobial activity against Listeria monocytogenes at 1 umol/spot after 18 hrs by TLC-bioautographic method; format: functional; summary of the method: as §3
[23] = test system: Pseudomonas aeruginosa; assay: Antimicrobial activity against Pseudomonas aeruginosa at 1 umol/disk after 24 hrs by disk diffusion assay; format: functional; summary of the method: as §1
[24] = test system: Enterobacter cloacae; assay: Antimicrobial activity against Enterobacter cloacae after 24 hrs by microdilution technique; format: functional; summary of the method: as §2
[25] = test system: Bacillus cereus; assay: Antimicrobial activity against Bacillus cereus at 1 umol/disk after 24 hrs by disk diffusion assay; format: functional; summary of the method: as §1
[26] = test system: Micrococcus flavus; assay: Antimicrobial activity against Micrococcus flavus at 1 umol/spot after 18 hrs by TLC-bioautographic method; format: functional; summary of the method: as §3
[27] = test system: Bacillus cereus; assay: Antimicrobial activity against Bacillus cereus at 10 ug/disk after 24 hrs by disk diffusion assay; format: functional; summary of the method: as §1
[28] = test system: Escherichia coli; assay: Antimicrobial activity against Escherichia coli at 1 umol/spot after 18 hrs by TLC-bioautographic method; format: functional; summary of the method: as §3
[29] = test system: Enterobacter cloacae; assay: Antimicrobial activity against Enterobacter cloacae at 10 ug/disk after 24 hrs by disk diffusion assay; format: functional; summary of the method: as §1
[30] = test system: Escherichia coli; assay: Antimicrobial activity against Escherichia coli after 24 hrs by microdilution technique; format: functional; summary of the method: as §2
[31] = test system: Staphylococcus aureus; assay: Antimicrobial activity against Staphylococcus aureus at 10 ug/disk after 24 hrs by disk diffusion assay; format: functional; summary of the method: as §1
[32] = test system: Escherichia coli; assay: Antimicrobial activity against Escherichia coli at 10 ug/disk after 24 hrs by disk diffusion assay; format: functional; summary of the method: as §1

| MIC [2] | MIC [6] | MIC [7] | MIC [8] | MIC [9] | MIC [10] | SMILES | inhibition zone (IZ) [1] | MBC [2] | inhibition zone (IZ) [3] | inhibition zone (IZ) [5] | MBC [6] | MBC [7] | MBC [8] | MBC [9] | MBC [10] | inhibition zone (IZ) [11] | inhibition zone (IZ) [12] | inhibition zone (IZ) [13] | inhibition zone (IZ) [14] | inhibition zone (IZ) [15] | other results |
| --- | --- | --- | --- | --- | --- | --- | --- | --- | --- | --- | --- | --- | --- | --- | --- | --- | --- | --- | --- | --- | --- |
| 193 µM (≈ 100 µg/mL) | 386 µM (≈ 200 µg/mL) | 386 µM (≈ 200 µg/mL) | 193 µM (≈ 100 µg/mL) | 386 µM (≈ 200 µg/mL) | 386 µM (≈ 200 µg/mL) | O=C(/C=C/c1ccc(Cl)cc1)c1ccc(Nc2nc(Nc3ccccc3)nc(Nc3ccccc3)n2)cc1 | inactive | 386 µM (≈ 200 µg/mL) | inactive | inactive | 772 µM (≈ 401 µg/mL) | 772 µM (≈ 401 µg/mL) | 386 µM (≈ 200 µg/mL) | 772 µM (≈ 401 µg/mL) | 772 µM (≈ 401 µg/mL) | inactive | inactive | inactive | inactive | 0.08 millimeter | inhibition zone (IZ) [4]: 0.09 millimeter; inhibition zone (IZ) [16]: inactive; inhibition zone (IZ) [17]: inactive; inhibition zone (IZ) [18]: inactive; inhibition zone (IZ) [19]: inactive; inhibition zone (IZ) [20]: inactive; inhibition zone (IZ) [21]: inactive; inhibition zone (IZ) [22]: 0.07 millimeter; inhibition zone (IZ) [23]: inactive; MBC [24]: 386 µM (≈ 200 µg/mL); MIC [24]: 193 µM (≈ 100 µg/mL); inhibition zone (IZ) [25]: inactive; inhibition zone (IZ) [26]: 0.07 millimeter; inhibition zone (IZ) [27]: inactive; inhibition zone (IZ) [28]: inactive; inhibition zone (IZ) [29]: inactive; MBC [30]: 772 µM (≈ 401 µg/mL); MIC [30]: 772 µM (≈ 401 µg/mL); inhibition zone (IZ) [31]: inactive; inhibition zone (IZ) [32]: inactive |
| 195 µM (≈ 100 µg/mL) | 780 µM (≈ 401 µg/mL) | 195 µM (≈ 100 µg/mL) | 195 µM (≈ 100 µg/mL) | 195 µM (≈ 100 µg/mL) | 780 µM (≈ 401 µg/mL) | Nc1nc(-c2ccc(Nc3nc(Nc4ccccc4)nc(Nc4ccccc4)n3)cc2)cc(-c2ccco2)n1 | inactive | 390 µM (≈ 200 µg/mL) | inactive | inactive | 780 µM (≈ 401 µg/mL) | 390 µM (≈ 200 µg/mL) | 390 µM (≈ 200 µg/mL) | 390 µM (≈ 200 µg/mL) | 780 µM (≈ 401 µg/mL) | inactive | 0.03 millimeter | inactive | inactive | 0.08 millimeter | inhibition zone (IZ) ([4]; Salmonella enterica subsp. enterica serovar Typhimurium): inactive; inhibition zone (IZ) [16]: inactive; inhibition zone (IZ) [17]: 0.06 millimeter; inhibition zone (IZ) [18]: inactive; zone of inhibition at 10 µg/disc [19]: 6 mm; inhibition zone (IZ) [20]: inactive; inhibition zone (IZ) [21]: 0.05 millimeter; inhibition zone (IZ) [22]: 0.08 millimeter; inhibition zone (IZ) [23]: inactive; MBC [24]: 390 µM (≈ 200 µg/mL); MIC [24]: 195 µM (≈ 100 µg/mL); inhibition zone (IZ) [25]: inactive; inhibition zone (IZ) [26]: 0.07 millimeter; inhibition zone (IZ) [27]: inactive; inhibition zone (IZ) [28]: 0.08 millimeter; inhibition zone (IZ) [29]: inactive; MBC [30]: 390 µM (≈ 200 µg/mL); MIC [30]: 195 µM (≈ 100 µg/mL); inhibition zone (IZ) [31]: inactive; zone of inhibition at 10 µg/disc ([32]; read-out: IZ): 10 mm |
| 189 µM (≈ 100 µg/mL) | 756 µM (≈ 400 µg/mL) | 189 µM (≈ 100 µg/mL) | 189 µM (≈ 100 µg/mL) | 189 µM (≈ 100 µg/mL) | 756 µM (≈ 400 µg/mL) | Nc1nc(-c2ccc(Nc3nc(Nc4ccccc4)nc(Nc4ccccc4)n3)cc2)cc(-c2cccs2)n1 | inactive | 378 µM (≈ 200 µg/mL) | inactive | inactive | 756 µM (≈ 400 µg/mL) | 378 µM (≈ 200 µg/mL) | 378 µM (≈ 200 µg/mL) | 378 µM (≈ 200 µg/mL) | 756 µM (≈ 400 µg/mL) | inactive | 0.04 millimeter | inactive | inactive | 0.08 millimeter | inhibition zone (IZ) [4]: 0.09 millimeter; inhibition zone (IZ) [16]: 0.09 millimeter; inhibition zone (IZ) [17]: 0.03 millimeter; inhibition zone (IZ) [18]: inactive; zone of inhibition at 10 µg/disc [19]: 6 mm; inhibition zone (IZ) [20]: inactive; inhibition zone (IZ) [21]: inactive; inhibition zone (IZ) [22]: 0.08 millimeter; inhibition zone (IZ) [23]: inactive; MBC [24]: 378 µM (≈ 200 µg/mL); MIC [24]: 189 µM (≈ 100 µg/mL); inhibition zone (IZ) [25]: inactive; inhibition zone (IZ) [26]: 0.08 millimeter; inhibition zone (IZ) [27]: inactive; inhibition zone (IZ) [28]: inactive; inhibition zone (IZ) [29]: inactive; MBC [30]: 378 µM (≈ 200 µg/mL); MIC [30]: 189 µM (≈ 100 µg/mL); inhibition zone (IZ) [31]: inactive; inhibition zone (IZ) [32]: inactive |
